How the values were obtained:
[1] = tested on: Bacteria; assay: Inhibition of bacterial ImiS expressed in Escherichia coli BL21(DE3) at 50 uM using imipenem as substrate by spectrometric method relative to control
[2] = Inhibition of bacterial L1 expressed in Escherichia coli BL21(DE3) using cefazolin as substrate by spectrometric method; set-up: species or system Bacteria
In short: (§1)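 Purified enzymes, overexpressed and purified by earlier methods, assayed under steady-state conditions by UV spectrometry in 50 mM Tris, pH 7.0. Substrate for NDM-1, VIM-2 and L1 was cefazolin (50 µM), read at 262 nm. Substrate for ImiS was imipenem (60 µM), read at 300 nm. Inhibitor varied 0–50 µM; IC50 is the concentration giving 50% loss of activity.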

[3] = tested on: Bacteria; assay: Inhibition of bacterial NDM1 expressed in Escherichia coli BL21(DE3) at 50 uM using cefazolin as substrate by spectrometric method relative to control
[4] = tested on: Bacteria; assay: Inhibition of bacterial VIM2 expressed in Escherichia coli BL21(DE3) at 50 uM using cefazolin as substrate by spectrometric method relative to control
[5] = tested on: Bacteria; assay: Inhibition of bacterial NDM1 expressed in Escherichia coli DH10B assessed as potentiation of cefazolin-induced antibacterial activity by measuring cefazolin MIC at 32 ug/ml after 16 hrs by broth micro-dilution method (reference value: 8 ug/ml)
[6] = tested on: Bacteria; assay: Inhibition of bacterial VIM2 expressed in Escherichia coli DH10B assessed as potentiation of cefazolin-induced antibacterial activity by measuring cefazolin MIC at 32 ug/ml after 16 hrs by broth micro-dilution method (reference value: 512 ug/ml)
[7] = tested on: Bacteria; assay: Inhibition of bacterial ImiS expressed in Escherichia coli DH10B assessed as potentiation of imipenem-induced antibacterial activity by measuring imipenem MIC at 32 ug/ml after 16 hrs by broth micro-dilution method (reference value: 2 ug/ml)
[8] = tested on: Bacteria; assay: Inhibition of bacterial L1 expressed in Escherichia coli DH10B assessed as potentiation of cefazolin-induced antibacterial activity by measuring cefazolin MIC at 32 ug/ml after 16 hrs by broth micro-dilution method (reference value: 32 ug/ml)
In short: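 Dose-dependent cefazolin MIC assay against E. coli DH10B expressing L1 from a pBCSK plasmid, with varied inhibitor doses up to 256 µg/mL. Fold decrease in MIC was taken relative to cefazolin alone. Medium pH was monitored during the assay.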

[9] = Inhibition of bacterial NDM1 expressed in Escherichia coli BL21(DE3) using cefazolin as substrate by spectrometric method; set-up: species or system Bacteria; in short: as §1
[10] = Inhibition of bacterial VIM2 expressed in Escherichia coli BL21(DE3) using cefazolin as substrate by spectrometric method; set-up: species or system Bacteria; in short: as §1
[11] = Inhibition of bacterial ImiS expressed in Escherichia coli BL21(DE3) using imipenem as substrate by spectrometric method; set-up: species or system Bacteria; in short: as §1
[12] = tested on: Bacteria; assay: Inhibition of bacterial NDM1 expressed in Escherichia coli DH10B assessed as potentiation of cefazolin-induced antibacterial activity by measuring fold reduction in cefazolin MIC at 32 ug/ml after 16 hrs by broth micro-dilution method relative to cefazolin alone
[13] = tested on: Bacteria; assay: Inhibition of bacterial VIM2 expressed in Escherichia coli DH10B assessed as potentiation of cefazolin-induced antibacterial activity by measuring fold reduction in cefazolin MIC at 32 ug/ml after 16 hrs by broth micro-dilution method relative to cefazolin alone

Row | SMILES | inhibition [1] [%] | IC50 [2] [nM] | inhibition [3] [%] | inhibition [4] [%] | MIC [5] [µg/mL] | MIC [6] [µg/mL] | MIC [7] [µg/mL] | MIC [8] [µg/mL] | IC50 [9] [nM] | IC50 [10] [nM] | IC50 [11] [nM] | fold change (FC) [12] | fold change (FC) [13]
1 | O=C(O)CN1C(=O)/C(=C/c2ccccc2)SC1=S | < 50 | 320 | < 50 | < 50 | 8 | 256 | 2 | 8 |  |  |  |  | 
2 | O=C(O)c1ccc(N2C(=O)/C(=C/c3ccccn3)SC2=S)cc1 | < 50 | 210 |  |  | 2 | 128 | 2 | 8 | 1130 | 920 |  | 4 to 8 | 4
3 | O=C(O)CN1C(=O)/C(=C/c2ccccn2)SC1=S |  | 160 | < 50 | < 50 | 8 | 512 | 2 | 8 |  |  | 19100 |  | 
4 | O=C(O)c1ccc(N2C(=O)/C(=C/c3cccs3)SC2=S)cc1 | < 50 | 590 |  | < 50 | 4 | 512 | 1 | 8 | 14300 |  |  |  | 
5 | COc1ccc(/C=C(\S)C(=O)O)cc1 | < 50 | 320 | < 50 |  | 16 | 256 | 2 | 16 |  | 4700 |  |  | 
6 | O=C(O)CN1C(=O)/C(=C/c2cccs2)SC1=S | < 50 | 770 | < 50 | < 50 | 8 | 512 | 2 | 8 |  |  |  |  | 
7 | O=C(O)CN1C(=O)/C(=C/c2ccc(F)cc2)SC1=S | < 50 | 200 |  |  | 4 | 256 | 2 | 8 | 15400 | 14400 |  |  | 
8 | COc1ccc(/C=C2\SC(=S)N(CC(=O)O)C2=O)cc1 | < 50 | 600 |  | < 50 | 4 | 512 | 2 | 8 | 25100 |  |  |  | 
9 | O=C(O)c1ccc(N2C(=O)/C(=C/c3ccccc3)SC2=S)cc1 |  | 210 |  | < 50 | 1 | 512 | 1 | 8 | 8700 |  | 18300 | 4 to 8 | 
10 | O=C(O)CN1C(=O)/C(=C/c2cccc3ccccc23)SC1=S | < 50 | 280 | < 50 |  | 8 | 512 | 1 | 8 |  | 27900 |  |  | 
11 | O=C(O)CN1C(=O)/C(=C/c2ccc(Cl)cc2)SC1=S | < 50 | 220 | < 50 |  | 8 | 512 | 2 | 8 |  | 15300 |  |  | 
12 | O=C(O)CN1C(=O)/C(=C/c2ccc3ccccc3c2)SC1=S | < 50 | 370 | < 50 | < 50 | 16 | 512 | 2 | 8 |  |  |  |  | 
13 | O=C(O)c1ccc(N2C(=O)/C(=C/c3ccco3)SC2=S)cc1 | < 50 | 180 |  | < 50 | 4 | 512 | 1 | 8 | 690 |  |  |  | 
14 | O=C(O)CN1C(=O)/C(=C/c2ccco2)SC1=S | < 50 | 1700 |  | < 50 | 8 | 512 | 2 | 8 | 47000 |  |  |  | 

Compounds with a lower IC50 [2], results first:

Row | inhibition [1] [%] | IC50 [2] [nM] | inhibition [3] [%] | inhibition [4] [%] | MIC [5] [µg/mL] | MIC [6] [µg/mL] | MIC [7] [µg/mL] | MIC [8] [µg/mL] | IC50 [9] [nM] | IC50 [10] [nM] | IC50 [11] [nM] | fold change (FC) [12] | fold change (FC) [13] | SMILES
15 |  | 120 | < 50 |  | > 64 | 128 | 1 | 8 |  | 1900 | 16500 |  | 4 | O=C(O)c1ccc(N2C(=O)/C(=C/c3ccc4ccccc4c3)SC2=S)cc1
16 | < 50 | 110 |  |  | 4 | 256 | 1 | 8 | 14300 | 12700 |  |  |  | O=C(O)CN1C(=O)/C(=C/c2ccc(C(F)(F)F)cc2)SC1=S
17 |  | 100 | < 50 | < 50 | 8 | 512 | 1 | 8 |  |  | 6900 |  |  | O=C(O)c1ccc(N2C(=O)/C(=C/c3cccc4ccccc34)SC2=S)cc1
18 |  | 80 |  |  | 2 | 256 | 1 | 8 | 8400 | 6900 | 3600 |  |  | O=C(O)c1ccc(N2C(=O)/C(=C/c3ccc(F)cc3)SC2=S)cc1
19 | < 50 | 80 |  |  | 4 | 256 | 4 | 16 | 21500 | 25100 |  |  |  | O=C(O)CN1C(=O)/C(=C/c2ccc(Cl)cc2Cl)SC1=S
20 |  | 70 |  |  | 1 | 128 | 1 | 8 | 12200 | 3600 | 7700 | 4 to 8 | 4 | O=C(O)c1ccc(N2C(=O)/C(=C/c3ccc(Cl)cc3)SC2=S)cc1
21 |  | 70 |  |  | 4 | 128 | 1 | 8 | 10600 | 2360 | 7800 |  | 4 | O=C(O)c1ccc(N2C(=O)/C(=C/c3ccc(C(F)(F)F)cc3)SC2=S)cc1

From ChEMBL document CHEMBL4251739, “Rhodanine as a Potent Scaffold for the Development of Broad-Spectrum Metallo-β-lactamase Inhibitors” (ACS Med Chem Lett, 2018)
